Data published in paper PMC3064798 (Nucleic Acids Research, 2011).

Legend:
Format in all cases: biochemical
Klenow(exo^−) polymerase = Klenow(exo^−) polymerase (Escherichia coli, UniProt P00582, D355A/E357A); experiment: PEP
In short: (§1)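 Polymerase end-point assay for single-base incorporation. 5 nM BODIPY-FL-labelled primer-1 was hybridised to 40 nM oligoTemplate-4, with the interrogation base complementary to dU. Absence of a +1 band on the 377 gel image at 100 μM counts as not active. IC50 was averaged from triplicates ± 1 SD. Incorporation bias is the analog IC50 divided by the natural-nucleotide (HOMedUTP) IC50.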

TaqFS polymerase = TaqFS polymerase (Thermus aquaticus, UniProt P19821, F667Y/G46D); experiment: PEP; conditions: for IC50 values (activity in words): TaqFS, Not Active = no visible +1 band in 377 gel image at 100 μM
In short: as §1

[1] = target: T1, Therminator II polymerase (Thermococcus sp., UniProt Q56366, A485L/D141A/E143A/Y409V); experiment: PEP; conditions: for Incorporation bias (analog IC50/HOMedUTP IC50): Therminator II
T1 sequence (Q56366 1-775 D141A/E143A/Y409V/A485L): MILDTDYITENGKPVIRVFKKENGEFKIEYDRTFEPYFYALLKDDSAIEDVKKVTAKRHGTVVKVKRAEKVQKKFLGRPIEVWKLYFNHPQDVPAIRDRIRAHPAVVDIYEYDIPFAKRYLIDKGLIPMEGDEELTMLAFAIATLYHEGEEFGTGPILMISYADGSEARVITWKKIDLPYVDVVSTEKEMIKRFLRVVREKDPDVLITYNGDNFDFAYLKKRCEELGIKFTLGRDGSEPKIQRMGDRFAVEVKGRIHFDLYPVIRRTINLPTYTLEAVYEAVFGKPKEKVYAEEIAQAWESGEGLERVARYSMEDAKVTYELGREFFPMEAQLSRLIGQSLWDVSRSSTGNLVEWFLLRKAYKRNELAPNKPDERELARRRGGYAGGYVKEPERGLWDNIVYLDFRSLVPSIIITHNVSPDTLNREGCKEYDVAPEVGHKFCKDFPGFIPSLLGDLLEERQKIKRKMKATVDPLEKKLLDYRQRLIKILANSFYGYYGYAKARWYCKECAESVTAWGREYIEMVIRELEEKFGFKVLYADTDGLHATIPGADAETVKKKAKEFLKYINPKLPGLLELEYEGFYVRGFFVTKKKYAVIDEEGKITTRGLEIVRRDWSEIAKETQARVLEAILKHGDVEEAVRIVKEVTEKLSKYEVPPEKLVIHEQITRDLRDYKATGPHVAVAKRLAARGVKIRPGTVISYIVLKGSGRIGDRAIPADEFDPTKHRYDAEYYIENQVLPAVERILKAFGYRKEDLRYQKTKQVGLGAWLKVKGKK
In short: as §1

[2] = target: T2, DeepVent(exo^−) polymerase (Pyrococcus sp., UniProt Q51334, D141A/DEL493-1029/E143A); experiment: PEP; conditions: for Incorporation bias (analog IC50/HOMedUTP IC50): DeepVent(exo^−)
T2 sequence (Q51334 with tags, fused parts or gaps D141A/E143A/DEL493-1029): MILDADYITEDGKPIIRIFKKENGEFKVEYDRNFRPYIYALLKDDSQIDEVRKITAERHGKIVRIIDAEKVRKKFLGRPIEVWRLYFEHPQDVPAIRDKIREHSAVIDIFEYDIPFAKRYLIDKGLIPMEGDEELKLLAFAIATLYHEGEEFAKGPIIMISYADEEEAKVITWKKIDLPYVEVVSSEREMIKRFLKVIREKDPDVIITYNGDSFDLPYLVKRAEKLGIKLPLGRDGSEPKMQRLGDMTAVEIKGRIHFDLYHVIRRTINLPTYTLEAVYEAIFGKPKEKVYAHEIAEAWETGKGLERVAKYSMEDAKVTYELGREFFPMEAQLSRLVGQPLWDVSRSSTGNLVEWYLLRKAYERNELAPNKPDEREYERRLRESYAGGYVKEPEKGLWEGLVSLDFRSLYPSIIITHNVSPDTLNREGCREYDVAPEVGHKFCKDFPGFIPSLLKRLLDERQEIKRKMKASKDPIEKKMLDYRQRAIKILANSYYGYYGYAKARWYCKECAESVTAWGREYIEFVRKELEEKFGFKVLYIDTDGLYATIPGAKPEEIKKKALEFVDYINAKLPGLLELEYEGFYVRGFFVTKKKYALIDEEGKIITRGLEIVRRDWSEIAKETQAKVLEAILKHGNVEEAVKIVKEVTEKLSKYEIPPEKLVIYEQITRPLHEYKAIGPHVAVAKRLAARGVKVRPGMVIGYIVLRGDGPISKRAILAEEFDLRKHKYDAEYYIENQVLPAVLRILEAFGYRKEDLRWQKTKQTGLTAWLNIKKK
In short: as §1

Vent(exo^−) polymerase = target: T3, Vent(exo^−) polymerase (Thermococcus litoralis, UniProt P30317, D141A/DEL1082-1471/DEL495-1032/E143A); experiment: Nucleotide selectivity; conditions: against a 'G' template base
T3 sequence (P30317 with tags, fused parts or gaps D141A/E143A/DEL495-1032/DEL1082-1471): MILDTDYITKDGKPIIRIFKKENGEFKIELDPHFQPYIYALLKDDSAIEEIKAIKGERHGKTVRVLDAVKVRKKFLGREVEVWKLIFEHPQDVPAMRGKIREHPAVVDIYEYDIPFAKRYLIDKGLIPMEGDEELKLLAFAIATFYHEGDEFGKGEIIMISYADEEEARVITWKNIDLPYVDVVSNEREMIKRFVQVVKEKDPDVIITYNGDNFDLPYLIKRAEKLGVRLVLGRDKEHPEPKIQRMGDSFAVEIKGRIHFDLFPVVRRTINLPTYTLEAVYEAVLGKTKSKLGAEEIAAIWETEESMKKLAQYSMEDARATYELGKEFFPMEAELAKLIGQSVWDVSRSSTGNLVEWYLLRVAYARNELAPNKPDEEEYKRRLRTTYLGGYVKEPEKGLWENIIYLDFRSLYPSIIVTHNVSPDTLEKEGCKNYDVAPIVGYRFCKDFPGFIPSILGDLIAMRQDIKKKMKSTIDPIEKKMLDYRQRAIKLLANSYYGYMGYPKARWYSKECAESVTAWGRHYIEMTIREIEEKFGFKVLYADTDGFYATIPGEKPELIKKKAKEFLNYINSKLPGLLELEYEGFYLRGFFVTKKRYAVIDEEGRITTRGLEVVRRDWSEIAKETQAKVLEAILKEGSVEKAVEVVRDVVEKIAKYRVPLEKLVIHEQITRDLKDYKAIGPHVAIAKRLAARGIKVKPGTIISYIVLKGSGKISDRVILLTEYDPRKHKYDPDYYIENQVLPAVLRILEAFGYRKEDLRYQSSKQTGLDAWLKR
In short: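 Base discrimination was measured by PEP assay. OligoTemplate-4 was replaced with 40 nM oligoTemplate-2 or oligoTemplate-5 to give mismatched template bases. For the T—G mismatch, 5 nM BODIPY-FL primer-3 was hybridised to 40 nM oligoTemplate-8. The selectivity ratio is the mismatched IC50 divided by the matched IC50.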

Chain of TaqFS polymerase (P19821 whole entry G46D/F667Y): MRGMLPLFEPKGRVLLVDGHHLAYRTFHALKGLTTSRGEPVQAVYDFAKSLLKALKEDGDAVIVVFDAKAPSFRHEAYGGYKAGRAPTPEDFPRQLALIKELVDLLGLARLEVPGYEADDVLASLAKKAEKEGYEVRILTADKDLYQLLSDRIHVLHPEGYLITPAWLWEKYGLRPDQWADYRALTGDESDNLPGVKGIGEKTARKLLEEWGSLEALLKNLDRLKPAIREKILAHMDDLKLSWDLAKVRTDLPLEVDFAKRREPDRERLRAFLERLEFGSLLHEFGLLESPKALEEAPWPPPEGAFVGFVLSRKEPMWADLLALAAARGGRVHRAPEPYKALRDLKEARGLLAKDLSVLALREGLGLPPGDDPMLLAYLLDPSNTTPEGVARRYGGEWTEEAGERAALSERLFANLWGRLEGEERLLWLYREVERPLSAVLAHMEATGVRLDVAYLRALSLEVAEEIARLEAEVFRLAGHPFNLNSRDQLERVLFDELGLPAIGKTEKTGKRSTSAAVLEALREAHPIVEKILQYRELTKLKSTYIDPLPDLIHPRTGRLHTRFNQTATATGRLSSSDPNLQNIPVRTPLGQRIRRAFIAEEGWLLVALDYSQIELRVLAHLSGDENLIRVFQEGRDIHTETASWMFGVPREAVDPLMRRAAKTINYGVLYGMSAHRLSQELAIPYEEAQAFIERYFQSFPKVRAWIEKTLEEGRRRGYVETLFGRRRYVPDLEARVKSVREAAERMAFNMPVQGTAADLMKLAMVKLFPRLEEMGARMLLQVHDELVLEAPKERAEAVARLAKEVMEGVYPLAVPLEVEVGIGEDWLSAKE

| Structure (SMILES) | IC50 (Klenow(exo^−) polymerase) | Incorporation bias (analog IC50/HOMedUTP IC50) (Klenow(exo^−) polymerase; Klenow(exo^−)) | IC50 values (activity in words) (TaqFS polymerase) | IC50 [1] | Incorporation bias (analog IC50/HOMedUTP IC50) [1] | IC50 [2] | Incorporation bias (analog IC50/HOMedUTP IC50) [2] | IC50 (TaqFS polymerase) | IC50 values (activity in words) (Klenow(exo^−) polymerase; Klenow(exo^−), Not Active = no visible +1 band in 377 gel image at 100 μM) | Selectivity ratio (mismatched IC50/matched IC50) (Vent(exo^−) polymerase) |
| --- | --- | --- | --- | --- | --- | --- | --- | --- | --- | --- |
| CC(OCc1cn([C@H]2C[C@H](O)[C@@H](COP(=O)(O)OP(=O)(O)OP(=O)(O)O)O2)c(=O)[nH]c1=O)c1ccccc1[N+](=O)[O-] (mixture of isomers) [dU.II, 5-[1-(2-Nitrophenyl)ethyloxy]methyl-2'-deoxyuridine-5’-triphosphate] | 2400 ± 100 nM | 1500 | no activity at all | 14 ± 1 nM | 1.9 | 17 ± 1 nM | 6.3 | – | – | – |
| O=c1[nH]c(=O)n([C@H]2C[C@H](O)[C@@H](COP(=O)(O)OP(=O)(O)OP(=O)(O)O)O2)cc1COCc1ccccc1[N+](=O)[O-] [dU.I, 5-(2-Nitrobenzyloxy)methyl-2'-deoxyuridine-5’-triphosphate] | 48 ± 4 nM | 30 | – | 5.7 ± 0.4 nM | 0.8 | 4.9 ± 1 nM | 1.8 | 25000 nM | – | – |
| CC(C)C(OCc1cn([C@H]2C[C@H](O)[C@@H](COP(=O)(O)OP(=O)(O)OP(=O)(O)O)O2)c(=O)[nH]c1=O)c1ccccc1[N+](=O)[O-] (mixture of isomers) [dU.III, 5-[1-(2-Nitrophenyl)-2-methyl-propyloxy]methyl-2'-deoxyuridine-5’-triphosphate] | – | – | none of the Family A polymerases showed any activity | 140 ± 10 nM | 20 | 220 ± 20 nM | 80 | – | Not Active^a | poorly extending the primer before revealing inhibitory effects |
